Several values for one entry are separate records, joined by “and”; a condition that tells them apart may be missing. Equal values may be shown once. Read-outs that look alike come from different tables or passages of the source. Marks after values point to notes of the source that are not given here.
Tests used:
[1] = CYP3A5*3/*3 compared to *1/*1 or *1/*3; cited from earlier work
[2] = assay type: in vivo, human
Summary of the method: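 Log of trough (ng/mL) divided by total daily dose (mg/kg), from up to 24 troughs per patient over 6 months, fitted by general linear model. Time posttransplant (1–24) was categorical, with a covariance structure for repeated measures. Clinical factors were retained at backward-selection F-test p<0.15. Variants were tested one at a time (additive model, Toeplitz covariance), adjusted for center and retained factors. Significance was set at FDR 20%, effective m=2110.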

[3] = assay type: in vivo, human; remark: listed apart in the source
Summary of the method: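 Adult kidney or kidney-pancreas recipients on tacrolimus with mycophenolate and steroids, with or without induction. Whole-blood troughs were drawn before an oral dose: two per week in weeks 1–8 and two per month in months 3–6. Measurement was mostly by LC-MS. Doses were adjusted to center targets, generally 8–12 ng/mL (months 0–3) and 6–10 ng/mL (months 4–6). Dose-normalized trough = trough/daily dose (mg/kg). AA and non-AA were compared by Wilcoxon-Mann-Whitney.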

[4] = assay type: in vivo, human; remark: listed apart in the source
Summary of the method: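 Uses the first log-transformed dose-normalized trough, taken within 4 days posttransplant. Variants and clinical factors were analysed by multiple linear regression with stepwise variable selection. Effect estimates and standard errors were taken from the final model. Age was mean-centered at 50.2 years. Center p-value is from the overall F-test.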

[5] = cited from earlier work
CYP3A5 = conditions: cited from earlier work
[6] = African American (n=144), over the first 6 months
[7] = nonAfrican American (n=551), over the first 6 months

For `C=CC[C@@H]1/C=C(\C)C[C@H](C)C[C@H](OC)[C@H]2O[C@@](O)(C(=O)C(=O)N3CCCC[C@H]3C(=O)O[C@H](/C(C)=C/[C@@H]3CC[C@@H](O)[C@H](OC)C3)[C@H](C)[C@@H](O)CC1=O)[C@H](C)C[C@@H]2OC` [tacrolimus, Tacrolimus], the “Intersubject pharmacokinetic variability in area under the curve, higher” value [1] is given as 41.1%, the “Reduction in log transformed dose-normalized trough” value ([2]; AA race relative to non-AAs) is given as 0.04 and the “Increase in dose-normalized trough” value ([2]; CYP3A4 (rs7801671, rs12114000, rs2687117), CYP3A7 (rs2687080, rs776740), CYP3A5 (rs10264272) variants, adjusted for rs776746) is given as 20–32%. The “Increase in log transformed dose-normalized troughs” value ([2]; calcium channel blocker (CCB) use) was 0.03, the “Increase in log transformed dose-normalized troughs” value ([2]; diabetes) was 0.12 and the “Increase in log transformed dose-normalized troughs” value ([2]; male gender) was 0.17. For the same compound, the “Reduction in log transformed dose-normalized troughs” value ([2]; one A allele (CYP3A5*1, rs776746)) was 36%, the “Effect on log transformed dose-normalized troughs (estimate ± SE)” value ([2]; one A allele (CYP3A5*1, rs776746), adjusted for clinical factors) was −0.44±0.03 and the “Increase in log transformed dose-normalized troughs” value ([2]; one allele of CYP3A4 (rs7801671, rs12114000, rs2687117), CYP3A7 (rs2687080, rs776740), CYP3A5 (rs10264272) variants, adjusted for rs776746) was 0.18–0.28. For the same compound, the “Reduction in log transformed dose-normalized troughs” value ([2]; two A alleles (CYP3A5*1, rs776746)) was 59%, the Median trough ([3]; AAs, remained despite 60% higher doses (Figure 1)) was less than 8 ng/mL and the “Trough concentration, median (interquartile range)” value (“Trough concentration, median” for short) [3, 6] was 6.2 (4.4–8.4) ^d ng/mL. For the same compound, the “Trough dose-normalized, median (interquartile range)” value (shortened to “Trough dose-normalized, median”) [3, 6] was 68.3 (46.1–103.6) ^d ng/ml per mg/kg/day, the “Subjects with first trough <8 ng/mL” value ([3]; African Americans) was 96.6% and the “First trough concentration (week one posttransplant), median (interquartile range)” value ([3]; African Americans, daily dose 4.0 (4.0–5.0) mg/day) was 2.1 (1.2–3.5) ng/mL. For the same compound, the “Dose-normalized trough, median (interquartile range)” value (“Dose-normalized trough, median” below) ([3]; CYP3A5*1/*1 genotype) was 54.3(37.9–80.3) ng/mL per mg/kg, the “Trough concentration, median” value ([3]; CYP3A5 *1/*1 genotype (rs776746)) was 5.8(4.1–7.9) ng/mL and the “Dose-normalized trough, median” value ([3]; CYP3A5 *1/*3 genotype) was 77.8(53.1–114.6) ng/mL per mg/kg. For the same compound, the “Trough concentration, median” value ([3]; CYP3A5 *1/*3 genotype (rs776746)) was 7.1(5.1–9.3) ng/mL, the “Dose-normalized trough, median” value ([3]; CYP3A5 *3/*3 genotype) was 141.1(91.7–214.5) ng/mL per mg/kg and the “Trough concentration, median” value ([3]; CYP3A5 *3/*3 genotype (rs776746)) was 8.4(6.5–10.5) ng/mL. For the same compound, the “Trough dose-normalized, median” value ([3]; all subjects (n=695), over the first 6 months) was 116.5 (70.7–186.3) ng/ml per mg/kg/day, the “Trough concentration, median” value ([3]; all subjects (n=695), over the first 6 months, whole blood, oral dosing) was 7.9 (5.9–10.1) ng/mL and the “Trough concentration, median” value ([3]; center 1, 6 month study period) was 9.5 (8.0–11.4) ng/mL. For the same compound, the “Trough concentration, median” value ([3]; center 2, 6 month study period) was 10.5 (7.4–13.0) ng/mL, the “Trough concentration, median” value ([3]; center 3, 6 month study period) was 7.9 (6.1–10.1) ng/mL and the “Trough concentration, median” value ([3]; center 4, 6 month study period) was 9.7 (7.5–12.2) ng/mL. For the same compound, the “Trough concentration, median” value ([3]; center 5, 6 month study period) was 8.9 (7.1–10.6) ng/mL, the “Trough concentration, median” value ([3]; center 6, 6 month study period) was 9.1 (7.0–11.3) ng/mL and the “Trough concentration, median” value ([3]; center 7, 6 month study period) was 6.6 (4.7–8.7) ng/mL. The First trough concentration ([3]; measured within 4 days after transplantation, in most subjects) was less than 5 ng/mL, the Troughs achieved ([3]; non-AA group, quickly achieved (Figure 1)) was greater than 8 ng/mL and the “Subjects with first trough <8 ng/mL” value ([3]; non-African Americans) was 73.9%. The “First trough concentration (week one posttransplant), median (interquartile range)” value ([3]; non-African Americans, daily dose 4.0 [4.0–6.0] mg/day) was 5.0 [3.1–8.2] ng/mL and 5.0 (3.1–8.2) ng/mL, the “Trough concentration, median” value [3, 7] was 8.3 (6.4–10.4) ng/mL and the “Trough dose-normalized, median” value [3, 7] was 131.4 (83.0–201.8) ng/ml per mg/kg/day. The “Median trough lower in AA than in non-AA recipients” value ([3]; over the 6 month study period, AAs on 60% higher median daily dose) was 2.1 ng/mL, the “Effect on log transformed dose-normalized first trough (Estimate ± SE)” value ([4]; African American subjects only, Diabetes) was 0.45 ± 0.12 and the “Effect on log transformed dose-normalized first trough (Estimate ± SE)” value ([4]; African American subjects only, rs776746 (CYP3A5)) was −0.25 ± 0.08. The “Effect on log transformed dose-normalized first trough (Estimate ± SE)” value ([4]; African American subjects only, rs2072374 (CNAP1)) was −0.45 ± 0.17, the “Effect on log transformed dose-normalized first trough (Estimate ± SE)” value ([4]; African American subjects only, rs2239393 (COMT)) was −0.19 ± 0.08 and the “Effect on log transformed dose-normalized first trough (Estimate ± SE)” value ([4]; African American subjects only, rs2280789 (CCL5)) was 0.23 ± 0.10. The “Effect on log transformed dose-normalized first trough (Estimate ± SE)” value ([4]; African American subjects only, rs2288648 (FASTK)) was −0.41 ± 0.17, the “Effect on log transformed dose-normalized first trough (Estimate ± SE)” value ([4]; African American subjects only, rs3136228 (MSH6)) was −0.20 ± 0.08 and the “Effect on log transformed dose-normalized first trough (Estimate ± SE)” value ([4]; African American subjects only, rs12114000 (CYP3A4)) was 0.38 ± 0.11. The “Effect on log transformed dose-normalized first trough (Estimate ± SE)” value ([4]; Non-African American subjects only, Age in years, mean-centered at 50.2 years) was 0.010 ± 0.002, the “Effect on log transformed dose-normalized first trough (Estimate ± SE)” value ([4]; Non-African American subjects only, Diabetes) was 0.21 ± 0.06 and the “Effect on log transformed dose-normalized first trough (Estimate ± SE)” value ([4]; Non-African American subjects only, rs4926 (SERPING1)) was −0.12 ± 0.04. For the same compound, the “Effect on log transformed dose-normalized first trough (Estimate ± SE)” value ([4]; Non-African American subjects only, rs17567 (EPS15)) was 0.12 ± 0.05, the “Effect on log transformed dose-normalized first trough (Estimate ± SE)” value ([4]; Non-African American subjects only, rs776746 (CYP3A5)) was −0.31 ± 0.07 and the “Effect on log transformed dose-normalized first trough (Estimate ± SE)” value ([4]; Non-African American subjects only, rs1800822 (FMO3)) was 0.20 ± 0.09. For the same compound, the “Effect on log transformed dose-normalized first trough (Estimate ± SE)” value ([4]; Non-African American subjects only, rs2239393 (COMT)) was −0.07 ± 0.04, the “Effect on log transformed dose-normalized first trough (Estimate ± SE)” value ([4]; Non-African American subjects only, rs2608555 (GAN)) was 0.17 ± 0.04 and the “Effect on log transformed dose-normalized first trough (Estimate ± SE)” value ([4]; Non-African American subjects only, rs3135506 (APOA5)) was −0.23 ± 0.08. The “Effect on log transformed dose-normalized first trough (Estimate ± SE)” value ([4]; Non-African American subjects only, rs3734354 (SIM1)) was 0.20 ± 0.06, the “Effect on log transformed dose-normalized first trough (Estimate ± SE)” value ([4]; all subjects model, Age in years, mean-centered at 50.2 years) was 0.008 ± 0.002 and the “Effect on log transformed dose-normalized first trough (Estimate ± SE)” value ([4]; all subjects model, Diabetes) was 0.23 ± 0.05. For the same compound, the “Effect on log transformed dose-normalized first trough (Estimate ± SE)” value ([4]; all subjects model, rs3448 (GPX1)) was 0.07 ± 0.04, the “Effect on log transformed dose-normalized first trough (Estimate ± SE)” value ([4]; all subjects model, rs4926 (SERPING1)) was −0.09 ± 0.04 and the “Effect on log transformed dose-normalized first trough (Estimate ± SE)” value ([4]; all subjects model, rs13321 (TNC)) was 0.06 ± 0.04. The “Effect on log transformed dose-normalized first trough (Estimate ± SE)” value ([4]; all subjects model, rs17567 (EPS15)) was 0.10 ± 0.04, the “Effect on log transformed dose-normalized first trough (Estimate ± SE)” value ([4]; all subjects model, rs776746 (CYP3A5)) was −0.33 ± 0.05 and the “Effect on log transformed dose-normalized first trough (Estimate ± SE)” value ([4]; all subjects model, rs2072374 (CNAP1)) was −0.08 ± 0.04. For the same compound, the “Effect on log transformed dose-normalized first trough (Estimate ± SE)” value ([4]; all subjects model, rs2239393 (COMT)) was −0.28 ± 0.08, the “Effect on log transformed dose-normalized first trough (Estimate ± SE)” value ([4]; all subjects model, rs2608555 (GAN)) was 0.15 ± 0.04 and the “Effect on log transformed dose-normalized first trough (Estimate ± SE)” value ([4]; all subjects model, rs2687117 (CYP3A4)) was 0.26 ± 0.08. The “Effect on log transformed dose-normalized first trough (Estimate ± SE)” value ([4]; all subjects model, rs3135506 (APOA5)) was −0.23 ± 0.07, the “Effect on log transformed dose-normalized first trough (Estimate ± SE)” value ([4]; all subjects model, rs3734354 (SIM1)) was 0.19 ± 0.06 and the “Effect on log transformed dose-normalized first trough (Estimate ± SE)” value ([4]; all subjects model, rs4646312 (COMT)) was 0.22 ± 0.08. The “Subjects achieving the trough target” value ([5]; control group) was 29.1%, the “Subjects achieving the trough target” value ([5]; genotype adapted dosing) was 43.2% and the “Fraction metabolized through CYP3A5” value (CYP3A5; hepatic enzymes from CYP3A5*1 allele carriers) was 60%. For the same compound, the “Intrinsic tacrolimus clearance of CYP3A5 enzyme relative to CYP3A4” value (CYP3A5; in vitro) was “twice”.
